Test results published in ChEMBL document CHEMBL4219113, “Pyridazine and pyridazinone derivatives as potent and selective factor XIa inhibitors” (Bioorg Med Chem Lett, 2018).

What was measured:
Coagulation factor XI = Coagulation factor XI (Homo sapiens, UniProt P03951); experiment: Inhibition of human factor 11a using pyro-Glu-Pro-Arg-pNA as substrate measured after 10 to 120 mins by spectrophotometric method
Plasma = experiment: Anticoagulant activity in human plasma assessed as increase in activated partial thromboplastin time; type: functional
Procedure, shortened: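 In vitro clotting test in human plasma measuring activated partial thromboplastin time (aPTT). EC1.5x is the concentration that extends aPTT to 1.5-fold.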

[1] = Half life in human liver microsomes pretreated for 5 mins followed by NADPH addition by UV-LC/MS analysis; type: ADME, microsome
[2] = Clearance in dog at 0.2 to 0.5 mg/kg, po or 0.2 to 0.4 mg/kg, iv administered as cassette dose; type: ADME, organism-based, Canis lupus familiaris; conditions: in vivo
Procedure, shortened: (§1)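 Dogs received cassette dosing at 0.2–0.5 mg/kg orally and 0.2–0.4 mg/kg intravenously. The iv vehicle was 10% DMAC, 10% EtOH, 10% PG and 70% water. The oral vehicle was 10% EtOH, 70% PEG400 and 20% TPGS.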

[3] = Volume of distribution at steady state in dog at 0.2 to 0.5 mg/kg, po or 0.2 to 0.4 mg/kg, iv administered as cassette dose; type: ADME, organism-based, Canis lupus familiaris; conditions: in vivo, read-out: Vdss; procedure, shortened: as §1
[4] = Half life in dog at 0.2 to 0.5 mg/kg, po or 0.2 to 0.4 mg/kg, iv administered as cassette dose; type: ADME, organism-based, Canis lupus familiaris; conditions: in vivo; procedure, shortened: as §1
[5] = Oral bioavailability in dog at 0.2 to 0.5 mg/kg; type: ADME, organism-based, Canis lupus familiaris; conditions: in vivo; procedure, shortened: as §1
Coagulation factor VII = target: T1, Coagulation factor VII (Homo sapiens, UniProt P08709); experiment: Inhibition of human factor 7a
T1 sequence (P08709 whole entry): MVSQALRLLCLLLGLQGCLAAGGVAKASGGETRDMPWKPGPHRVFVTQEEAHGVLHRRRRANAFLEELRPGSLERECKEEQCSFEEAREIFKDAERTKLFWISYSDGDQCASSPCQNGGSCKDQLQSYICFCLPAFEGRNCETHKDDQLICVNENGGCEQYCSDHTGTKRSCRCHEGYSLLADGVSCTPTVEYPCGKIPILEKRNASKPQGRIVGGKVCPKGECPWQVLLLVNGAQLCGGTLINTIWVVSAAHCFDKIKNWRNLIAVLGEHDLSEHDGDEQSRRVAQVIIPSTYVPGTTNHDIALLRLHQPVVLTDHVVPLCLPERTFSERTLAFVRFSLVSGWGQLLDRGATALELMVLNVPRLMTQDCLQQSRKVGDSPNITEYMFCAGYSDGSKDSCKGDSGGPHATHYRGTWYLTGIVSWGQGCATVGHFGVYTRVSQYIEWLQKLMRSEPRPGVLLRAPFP

Coagulation factor IX = Coagulation factor IX (Homo sapiens, UniProt P00740); experiment: Inhibition of human factor 9a
Coagulation factor X = Coagulation factor X (Homo sapiens, UniProt P00742); experiment: Inhibition of human factor 10a
Prothrombin = Prothrombin (Homo sapiens, UniProt P00734); experiment: Inhibition of human thrombin
Trypsin = Trypsin (Homo sapiens, UniProt P07477+P07478+P35030); experiment: Inhibition of human trypsin; type: protein assay
Plasma kallikrein = Plasma kallikrein (Homo sapiens, UniProt P03952); experiment: Inhibition of human plasma kallikrein
[6] = target: Vitamin K-dependent protein C (Homo sapiens, UniProt P04070); experiment: Inhibition of human activated protein C
Plasminogen = Plasminogen (Homo sapiens, UniProt P00747); experiment: Inhibition of human plasmin
[7] = target: Tissue-type plasminogen activator (Homo sapiens, UniProt P00750); experiment: Inhibition of human TPA
[8] = target: Urokinase-type plasminogen activator (Homo sapiens, UniProt P00749); experiment: Inhibition of human urokinase
[9] = Inhibition of human chymotrypsin
[10] = Oral bioavailability in dog at 0.5 mg/kg; type: ADME, organism-based, Canis lupus familiaris; conditions: in vivo; procedure, shortened: as §1

Sequence of Plasma kallikrein (P03952 20-390 limits assumed): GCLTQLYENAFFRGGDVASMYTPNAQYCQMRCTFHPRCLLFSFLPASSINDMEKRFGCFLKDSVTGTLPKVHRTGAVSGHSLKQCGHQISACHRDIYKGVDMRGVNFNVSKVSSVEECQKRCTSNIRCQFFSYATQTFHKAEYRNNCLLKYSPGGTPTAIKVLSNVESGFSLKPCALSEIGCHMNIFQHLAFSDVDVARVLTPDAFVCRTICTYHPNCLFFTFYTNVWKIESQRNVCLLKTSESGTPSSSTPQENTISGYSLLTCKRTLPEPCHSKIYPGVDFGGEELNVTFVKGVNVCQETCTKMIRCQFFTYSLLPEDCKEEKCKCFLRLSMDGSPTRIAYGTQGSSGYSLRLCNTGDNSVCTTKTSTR
Sequence of Plasma kallikrein (P03952 391-638 limits assumed): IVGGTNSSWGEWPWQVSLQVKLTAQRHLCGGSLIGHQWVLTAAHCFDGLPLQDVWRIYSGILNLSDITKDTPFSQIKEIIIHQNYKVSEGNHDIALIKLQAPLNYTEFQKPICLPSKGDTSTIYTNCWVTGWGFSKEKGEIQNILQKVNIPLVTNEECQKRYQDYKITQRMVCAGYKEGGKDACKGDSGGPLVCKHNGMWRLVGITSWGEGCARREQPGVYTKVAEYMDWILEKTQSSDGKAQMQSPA
Sequence of Tissue-type plasminogen activator (P00750 whole entry): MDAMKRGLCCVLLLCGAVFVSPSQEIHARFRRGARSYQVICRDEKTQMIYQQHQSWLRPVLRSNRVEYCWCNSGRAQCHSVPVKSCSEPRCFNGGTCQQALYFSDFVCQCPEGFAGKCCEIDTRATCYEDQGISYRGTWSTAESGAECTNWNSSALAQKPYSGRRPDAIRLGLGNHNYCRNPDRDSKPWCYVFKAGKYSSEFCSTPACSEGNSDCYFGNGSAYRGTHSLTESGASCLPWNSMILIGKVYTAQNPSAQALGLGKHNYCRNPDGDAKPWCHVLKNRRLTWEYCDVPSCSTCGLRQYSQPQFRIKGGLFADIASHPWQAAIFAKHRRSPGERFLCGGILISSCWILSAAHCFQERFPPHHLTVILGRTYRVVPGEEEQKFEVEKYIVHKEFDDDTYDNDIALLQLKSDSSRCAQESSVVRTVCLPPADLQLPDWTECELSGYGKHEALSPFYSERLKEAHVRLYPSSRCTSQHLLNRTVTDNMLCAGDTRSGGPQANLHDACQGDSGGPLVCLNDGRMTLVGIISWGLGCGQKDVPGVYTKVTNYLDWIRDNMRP
Sequence of Vitamin K-dependent protein C (P04070 43-197 limits assumed): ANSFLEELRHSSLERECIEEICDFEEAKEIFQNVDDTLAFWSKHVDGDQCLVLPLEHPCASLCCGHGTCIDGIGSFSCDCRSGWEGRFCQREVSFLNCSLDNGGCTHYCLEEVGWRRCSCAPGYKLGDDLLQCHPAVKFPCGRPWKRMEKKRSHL
Sequence of Vitamin K-dependent protein C (P04070 212-461 limits assumed): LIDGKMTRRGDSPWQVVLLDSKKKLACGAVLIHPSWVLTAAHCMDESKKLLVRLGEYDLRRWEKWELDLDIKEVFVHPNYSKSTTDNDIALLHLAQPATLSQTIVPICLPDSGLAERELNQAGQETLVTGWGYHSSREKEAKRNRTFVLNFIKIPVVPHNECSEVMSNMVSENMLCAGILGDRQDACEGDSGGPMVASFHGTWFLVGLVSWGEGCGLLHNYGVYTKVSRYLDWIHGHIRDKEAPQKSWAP
Sequence of Coagulation factor XI (P03951 19-387 limits assumed): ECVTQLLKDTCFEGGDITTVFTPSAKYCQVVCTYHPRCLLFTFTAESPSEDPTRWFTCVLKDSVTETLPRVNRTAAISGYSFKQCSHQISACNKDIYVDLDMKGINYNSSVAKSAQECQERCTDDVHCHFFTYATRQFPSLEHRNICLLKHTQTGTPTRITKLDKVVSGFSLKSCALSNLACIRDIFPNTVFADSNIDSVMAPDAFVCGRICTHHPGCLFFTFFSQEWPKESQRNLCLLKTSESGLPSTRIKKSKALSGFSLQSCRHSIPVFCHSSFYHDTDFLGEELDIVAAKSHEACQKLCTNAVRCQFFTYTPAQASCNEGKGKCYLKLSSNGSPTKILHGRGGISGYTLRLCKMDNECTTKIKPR
Sequence of Coagulation factor XI (P03951 388-625 limits assumed): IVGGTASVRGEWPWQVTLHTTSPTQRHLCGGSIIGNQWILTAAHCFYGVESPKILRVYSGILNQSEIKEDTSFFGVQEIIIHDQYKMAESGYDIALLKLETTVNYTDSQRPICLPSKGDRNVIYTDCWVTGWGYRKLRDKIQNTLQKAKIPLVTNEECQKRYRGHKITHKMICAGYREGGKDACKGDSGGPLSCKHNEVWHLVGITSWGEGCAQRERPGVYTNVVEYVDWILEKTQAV
Sequence of Coagulation factor X (P00742 41-179 limits assumed): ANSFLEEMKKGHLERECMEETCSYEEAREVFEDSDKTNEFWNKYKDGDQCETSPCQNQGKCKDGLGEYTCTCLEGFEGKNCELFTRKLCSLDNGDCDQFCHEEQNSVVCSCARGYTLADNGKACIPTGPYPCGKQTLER
Sequence of Coagulation factor X (P00742 235-488 limits assumed): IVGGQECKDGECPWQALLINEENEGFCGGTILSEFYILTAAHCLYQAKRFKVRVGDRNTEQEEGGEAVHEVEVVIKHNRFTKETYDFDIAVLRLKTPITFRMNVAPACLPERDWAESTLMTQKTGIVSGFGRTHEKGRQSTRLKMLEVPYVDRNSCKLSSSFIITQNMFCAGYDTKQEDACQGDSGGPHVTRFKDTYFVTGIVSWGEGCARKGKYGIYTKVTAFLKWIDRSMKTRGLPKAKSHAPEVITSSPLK
Sequence of Plasminogen (P00747 97-580 limits assumed): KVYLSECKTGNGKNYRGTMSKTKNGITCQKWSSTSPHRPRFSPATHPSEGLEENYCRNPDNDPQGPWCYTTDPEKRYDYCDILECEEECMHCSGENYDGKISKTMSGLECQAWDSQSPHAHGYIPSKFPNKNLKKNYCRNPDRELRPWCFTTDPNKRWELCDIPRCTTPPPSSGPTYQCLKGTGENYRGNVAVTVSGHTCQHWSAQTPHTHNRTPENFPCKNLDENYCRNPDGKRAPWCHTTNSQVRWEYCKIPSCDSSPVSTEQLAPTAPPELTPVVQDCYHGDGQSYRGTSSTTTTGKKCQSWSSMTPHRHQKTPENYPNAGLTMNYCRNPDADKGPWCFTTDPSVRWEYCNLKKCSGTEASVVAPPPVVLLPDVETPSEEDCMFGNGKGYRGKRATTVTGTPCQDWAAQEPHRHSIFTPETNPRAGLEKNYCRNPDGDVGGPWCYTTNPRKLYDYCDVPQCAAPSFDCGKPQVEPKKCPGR
Sequence of Plasminogen (P00747 581-810 limits assumed): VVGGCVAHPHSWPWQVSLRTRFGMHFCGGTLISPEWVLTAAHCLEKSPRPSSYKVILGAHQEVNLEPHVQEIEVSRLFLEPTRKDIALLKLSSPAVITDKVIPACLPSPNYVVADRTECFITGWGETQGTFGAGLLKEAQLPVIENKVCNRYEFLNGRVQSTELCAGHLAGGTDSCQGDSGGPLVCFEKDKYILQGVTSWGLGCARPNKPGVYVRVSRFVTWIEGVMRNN
Sequence of Coagulation factor IX (P00740 47-191 limits assumed): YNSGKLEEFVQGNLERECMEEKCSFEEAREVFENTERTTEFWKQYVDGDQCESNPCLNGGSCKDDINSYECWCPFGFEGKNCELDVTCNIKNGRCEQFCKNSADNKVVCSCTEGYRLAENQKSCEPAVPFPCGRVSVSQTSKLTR
Sequence of Coagulation factor IX (P00740 227-461 limits assumed): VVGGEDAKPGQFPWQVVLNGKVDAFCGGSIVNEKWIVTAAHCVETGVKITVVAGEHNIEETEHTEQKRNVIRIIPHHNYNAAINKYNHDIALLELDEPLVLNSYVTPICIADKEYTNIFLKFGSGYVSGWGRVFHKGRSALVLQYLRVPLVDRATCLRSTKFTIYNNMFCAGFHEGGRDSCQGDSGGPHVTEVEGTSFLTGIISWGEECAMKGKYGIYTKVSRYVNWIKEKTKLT

| Compound | Ki (Coagulation factor XI) [nM] | EC1.5 (Plasma) [µM] | half-life [1] [min] | clearance [2] [mL/min/kg] | Vd [3] [L/kg] | half-life [4] [min] | bioavailability [5] [%] | other results |
| --- | --- | --- | --- | --- | --- | --- | --- | --- |
| COC(=O)Nc1ccc(-c2cc([C@H](Cc3ccccc3)NC(=O)/C=C/c3cc(Cl)ccc3-n3cnnn3)nnc2OC)cc1 | 36 | 50 | – | – | – | – | – | – |
| COC(=O)Nc1ccc(-c2cc([C@H](Cc3ccncc3)NC(=O)/C=C/c3cc(Cl)ccc3-n3cnnn3)nnc2Cl)cc1 | 12 | 6.2 | 2.8 | – | – | – | – | – |
| COC(=O)Nc1ccc(-c2cc([C@H](Cc3ccccc3)NC(=O)/C=C/c3cc(Cl)ccc3-n3cnnn3)cnn2)cc1 | 4.1 | 3.5 | 9.6 | 18.2 | 1.4 | 66 | < 3 | – |
| COC(=O)Nc1ccc(-c2cc([C@H](CC(=O)N3CCN(C)CC3)NC(=O)/C=C/c3cc(Cl)ccc3-n3cnnn3)c(Cl)nn2)cc1 | 4 | 0.9 | – | – | – | – | – | – |
| COC(=O)Nc1ccc(-c2cc([C@H](Cc3ccccc3)NC(=O)/C=C/c3cc(Cl)ccc3-n3cnnn3)c(Cl)nn2)cc1 | 1.9 | 2.2 | 31 | 15.5 | 2.1 | 108 | < 3 | Ki (Coagulation factor VII): 3280 nM; Ki (Coagulation factor IX): 22000 nM; Ki (Coagulation factor X): 1940 nM; Ki (Prothrombin): 10600 nM; Ki (Trypsin): 3730 nM; Ki (Plasma kallikrein): 192 nM; Ki [6]: 16300 nM; Ki (Plasminogen): 4490 nM; Ki [7]: 994 nM; Ki [8]: 13300 nM; Ki [9]: 29600 nM |
| COC(=O)Nc1ccc(-c2cc([C@H](Cc3cccc(F)c3)NC(=O)/C=C/c3cc(Cl)ccc3-n3cnnn3)nnc2Cl)cc1 | 10 | 17 | 12 | – | – | – | – | – |
| COC(=O)Nc1ccc(-c2cnnc([C@H](Cc3ccccc3)NC(=O)/C=C/c3cc(Cl)ccc3-n3cnnn3)c2)cc1 | 7 | 14 | 9.1 | 8.9 | 1.3 | 108 | 18 | Ki (Coagulation factor VII): > 13300 nM; Ki (Coagulation factor X): 840 nM; Ki (Prothrombin): > 13300 nM; Ki (Trypsin): > 6220 nM; Ki (Plasma kallikrein): 268 nM; Ki [6]: 68000 nM; Ki (Plasminogen): 38100 nM; Ki [7]: > 14700 nM; Ki [8]: > 29700 nM; Ki [9]: 11900 nM |
| COC(=O)Nc1ccc(-c2ccnc([C@H](Cc3ccccc3)NC(=O)/C=C/c3cc(Cl)ccc3-n3cnnn3)c2)cc1 | – | >40 | – | – | – | – | – | bioavailability [10]: 34% |
| COC(=O)Nc1ccc(-c2cc([C@H](Cc3ccccc3)NC(=O)/C=C/c3cc(Cl)ccc3-n3cnnn3)n[nH]c2=O)cc1 | 10 | 11 | – | – | – | – | – | – |
| COC(=O)Nc1ccc(-c2cc([C@H](CC(=O)N3CC[C@@H](O)C3)NC(=O)/C=C/c3cc(Cl)ccc3-n3cnnn3)nnc2Cl)cc1 | 26 | 7.5 | – | – | – | – | – | – |
| COC(=O)Nc1ccc(-c2cc([C@H](C[C@@H]3CCCN(C(C)=O)C3)NC(=O)/C=C/c3cc(Cl)ccc3-n3cnnn3)nnc2Cl)cc1 | 89 | 8.8 | – | – | – | – | – | – |
| COC(=O)Nc1ccc(-c2cc([C@H](Cc3ccccc3)NC(=O)/C=C/c3cc(Cl)ccc3-n3cnnn3)nnc2C(=O)O)cc1 | 11 | 32 | – | – | – | – | – | – |
| COC(=O)Nc1ccc(-c2cc([C@H](Cc3ccccc3)NC(=O)/C=C/c3cc(Cl)ccc3-n3cnnn3)nnc2Cl)cc1 | 9.6 | 9.3 | 8.6 | 6.3 | 2.3 | 426 | 16 | Ki (Coagulation factor VII): > 13300 nM; Ki (Coagulation factor IX): > 73700 nM; Ki (Coagulation factor X): 200 nM; Ki (Prothrombin): > 13300 nM; Ki (Trypsin): > 6220 nM; Ki (Plasma kallikrein): > 6000 nM; Ki [6]: > 64400 nM; Ki (Plasminogen): 76600 nM; Ki [7]: 10100 nM; Ki [8]: > 29700 nM; Ki [9]: > 27200 nM |
| CNC(=O)c1nnc([C@H](Cc2ccccc2)NC(=O)/C=C/c2cc(Cl)ccc2-n2cnnn2)cc1-c1ccc(NC(=O)OC)cc1 | 31 | 45 | – | – | – | – | – | – |
| COC(=O)Nc1ccc(-c2cc([C@H](Cc3ccccc3)NC(=O)/C=C/c3cc(Cl)ccc3-n3cnnn3)nnc2C)cc1 | 10 | 11 | 5.1 | 9.2 | 1.2 | 120 | 14 | Ki (Coagulation factor VII): > 13300 nM; Ki (Coagulation factor IX): 39300 nM; Ki (Coagulation factor X): > 3000 nM; Ki (Prothrombin): > 13300 nM; Ki (Trypsin): > 6220 nM; Ki (Plasma kallikrein): 1370 nM; Ki [6]: > 64400 nM; Ki (Plasminogen): > 53400 nM; Ki [7]: > 14700 nM; Ki [8]: > 29700 nM; Ki [9]: > 27200 nM |
| COC(=O)Nc1ccc(-c2cc([C@H](Cc3ccccc3)NC(=O)/C=C/c3cc(Cl)ccc3-n3cnnn3)c(=O)[nH]n2)cc1 | 22 | 19 | – | – | – | – | – | – |
| COC(=O)Nc1ccc(-c2nc([C@H](Cc3ccccc3)NC(=O)/C=C/c3cc(Cl)ccc3-n3cnnn3)[nH]c2Cl)cc1 | – | 5.3 | – | – | – | – | – | – |
| COC(=O)Nc1ccc(-c2cc([C@H](Cc3ccccc3)NC(=O)/C=C/c3cc(Cl)ccc3-n3cnnn3)c(C)nn2)cc1 | 6.1 | 14 | – | – | – | – | – | – |
| COC(=O)Nc1ccc(-c2cc([C@H](CC(=O)N3CC[C@@H](O)C3)NC(=O)/C=C/c3cc(Cl)ccc3-n3cnnn3)c(Cl)nn2)cc1 | 6.6 | 1.6 | 36 | 24.7 | 1.2 | 54 | < 3 | – |
| COC(=O)Nc1ccc(-c2cc([C@H](Cc3ccc(F)cc3)NC(=O)/C=C/c3cc(Cl)ccc3-n3cnnn3)nnc2Cl)cc1 | 9.3 | 22 | 20 | 5.1 | 1.5 | 402 | 12 | – |
